Assays:
HUVEC [1] = experiment: In vitro inhibition of primary human umbilical vein endothelial cell (HUVEC) proliferation at 3 uM; type: functional; conditions: values are per cent of control
In short: (§1)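 bFGF-stimulated HUVEC proliferation; cells incubated with bFGF alone or with increasing compound concentrations. Cell counts remaining normalized: maximal bFGF response = 100%, wells without bFGF (starved) = 0%. Mean ± SEM, n = 11 or n = 5 depending on experiment.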

HUVEC [2] = experiment: In vitro inhibition of primary human umbilical vein endothelial cell (HUVEC) proliferation at 0.01 uM; type: functional; conditions: values are per cent of control; in short: as §1
HUVEC [3] = experiment: IIn vitro inhibition of primary human umbilical vein endothelial cell (HUVEC) proliferation at 0.1 uM; type: functional; conditions: values are per cent of control; in short: as §1
[4] = biological target: Estrogen receptor beta (Homo sapiens) (UniProt Q92731); experiment: In vitro displacement of 0.5 nM [3H]E2 from human Estrogen receptor beta at 10 uM
HUVEC [5] = experiment: In vitro inhibition of primary human umbilical vein endothelial cell (HUVEC) proliferation at 1 uM; type: functional; conditions: values are per cent of control; in short: as §1
HUVEC [6] = experiment: In vitro inhibition of primary human umbilical vein endothelial cell (HUVEC) proliferation at 10 uM; type: functional; conditions: values are per cent of control; in short: as §1

Estrogen receptor beta (Homo sapiens), sequence (Q92731 whole entry): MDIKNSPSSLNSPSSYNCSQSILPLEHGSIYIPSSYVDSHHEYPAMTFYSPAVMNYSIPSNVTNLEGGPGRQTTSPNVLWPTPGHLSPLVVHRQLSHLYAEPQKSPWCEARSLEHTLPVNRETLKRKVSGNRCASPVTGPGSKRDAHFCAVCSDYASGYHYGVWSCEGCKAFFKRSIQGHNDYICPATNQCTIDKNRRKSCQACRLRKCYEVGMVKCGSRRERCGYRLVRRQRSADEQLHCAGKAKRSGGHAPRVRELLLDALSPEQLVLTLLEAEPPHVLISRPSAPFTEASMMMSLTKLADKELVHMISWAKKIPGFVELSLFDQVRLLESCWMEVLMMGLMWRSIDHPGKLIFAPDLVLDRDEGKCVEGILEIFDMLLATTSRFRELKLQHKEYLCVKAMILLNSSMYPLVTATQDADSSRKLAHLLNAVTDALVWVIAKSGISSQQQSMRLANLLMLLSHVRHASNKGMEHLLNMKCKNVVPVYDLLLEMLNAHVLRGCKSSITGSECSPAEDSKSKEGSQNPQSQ

SMILES	growth, % of control at 3 µM (HUVEC [1])	growth, % of control at 0.01 µM (HUVEC [2])	growth, % of control at 0.1 µM (HUVEC [3])	Binding [4]	growth, % of control at 1 µM (HUVEC [5])	growth, % of control at 10 µM (HUVEC [6])
COc1cc2c(cc1O)CC[C@@H]1[C@@H]2CC[C@]2(C)[C@@H](O)CC[C@@H]12 [2-METHOXYESTRADIOL]	25%	100%	100%	25%	60%	–
COc1ccc2c(c1)oc(=O)c1cc(C(C)=O)ccc12	30%	100%	90%	100%	85%	25%
COc1cc2c(cc1O)oc(=O)c1cc(C(C)=O)ccc12	60%	90%	100%	90%	85%	10%

Source: ChEMBL document CHEMBL1136750, “Synthesis and evaluation of a novel nonsteroidal-specific endothelial cell proliferation inhibitor” (2003)
